Measurements published in ChEMBL document CHEMBL3102806, “1,2,4-Triazole/oxime hybrids as new strategy for nitric oxide donors: Synthesis, anti-inflammatory, ulceroginicity and antiproliferative activities” (Eur J Med Chem, 2014).

Columns and labels:
Assay type in all cases: functional
[1] = Growth inhibition of human SF539 cells after 48 hrs by sulforhodamine B assay; details: SF-539, 48 h
How it was run: (§1)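 NCI 60-cell-line panel (nine tumour subpanels), five-dose format: 10-fold dilutions from 10^-4 to 10^-8 M, 48 h continuous exposure, SRB protein stain. Percent growth at each level is derived from time-zero, untreated control and treated absorbances. GI50 is the concentration where [(Ti−Tz)/(C−Tz)]×100 = 50. Values outside the tested range are reported as above or below the limit.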

SK-OV-3 = experiment: Growth inhibition of human SKOV3 cells after 48 hrs by sulforhodamine B assay; details: SK-OV-3, 48 h
How it was run: (§2)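 NCI 60-cell-line panel, five-dose run at 10-fold dilutions from 10^-4 to 10^-8 M, 48 h continuous exposure. Viability by SRB protein stain. Percent growth is taken from time-zero, untreated-control and treated absorbances. GI50 is the concentration giving a 50% lower net protein increase than in control cells. TGI is taken at Ti = Tz, LC50 at a 50% loss of initial protein.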

M14 = experiment: Growth inhibition of human M14 cells after 48 hrs by sulforhodamine B assay; details: M14, 48 h; how it was run: as §1
CCRF-CEM = experiment: Growth inhibition of human CCRF-CEM cells after 48 hrs by sulforhodamine B assay
How it was run: (§3)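 NCI full ~60 cell line panel. Five 10-fold concentrations from 10^-4 to 10^-8 M, 48 h continuous exposure, SRB protein read-out. Time-zero, control and treated absorbances give percentage growth. GI50 is the concentration where [(Ti−Tz)/(C−Tz)]×100 = 50; TGI is where Ti = Tz; LC50 is where [(Ti−Tz)/Tz]×100 = −50.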

A498 = experiment: Growth inhibition of human A498 cells after 48 hrs by sulforhodamine B assay; details: A498, 48 h; how it was run: as §3
MCF7 = experiment: Growth inhibition of human MCF7 cells after 48 hrs by sulforhodamine B assay; details: MCF7, 48 h; how it was run: as §1
[2] = Growth inhibition of human UO31 cells after 48 hrs by sulforhodamine B assay; details: UO-31, 48 h; how it was run: as §2
ACHN = experiment: Growth inhibition of human ACHN cells after 48 hrs by sulforhodamine B assay; how it was run: as §3
HT-29 = experiment: Growth inhibition of human HT-29 cells after 48 hrs by sulforhodamine B assay; details: HT-29, 48 h; how it was run: as §3
SN12C = experiment: Growth inhibition of human SN12C cells after 48 hrs by sulforhodamine B assay; how it was run: as §2
HL-60(TB) = experiment: Growth inhibition of human HL-60(TB) cells after 48 hrs by sulforhodamine B assay; details: HL-60, 48 h
How it was run: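 NCI 60-cell panel protocol: cells exposed continuously for 48 h to five 10-fold dilutions from 10^-4 to 10^-8 M. Growth estimated by SRB protein staining with time-zero, untreated-control and treated absorbances. Percentage growth computed at each level, and GI50 taken as the concentration giving a 50% lower net protein increase than control cells.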

NCI-H226 = experiment: Growth inhibition of human NCI-H226 cells after 48 hrs by sulforhodamine B assay; details: NCI-H226, 48 h; how it was run: as §1
MDA-MB-435 = experiment: Growth inhibition of human MDA-MB-435 cells after 48 hrs by sulforhodamine B assay; details: MDA-MB-435, 48 h; how it was run: as §1
U-251 = experiment: Growth inhibition of human U251 cells after 48 hrs by sulforhodamine B assay; details: U-251, 48 h; how it was run: as §2
[3] = Growth inhibition of human NCI-ADR-RES cells after 48 hrs by sulforhodamine B assay; how it was run: as §1
SK-MEL-2 = experiment: Growth inhibition of human SK-MEL-2 cells after 48 hrs by sulforhodamine B assay; details: SK-MEL-2, 48 h; how it was run: as §2
HCT-116 = experiment: Growth inhibition of human HCT116 cells after 48 hrs by sulforhodamine B assay; details: HCT-116, 48 h; how it was run: as §3
[4] = Growth inhibition of human Hs 578T cells after 48 hrs by sulforhodamine B assay; how it was run: as §3
[5] = Growth inhibition of human UACC257 cells after 48 hrs by sulforhodamine B assay; details: UACC-257, 48 h; how it was run: as §2
MOLT-4 = experiment: Growth inhibition of human MOLT4 cells after 48 hrs by sulforhodamine B assay; details: MOLT-4, 48 h; how it was run: as §1
UACC-62 = experiment: Growth inhibition of human UACC62 cells after 48 hrs by sulforhodamine B assay; details: UACC-62, 48 h; how it was run: as §2
[6] = Growth inhibition of human HCC2998 cells after 48 hrs by sulforhodamine B assay; details: HCC 2998, 48 h; how it was run: as §3
K562 = experiment: Growth inhibition of human K562 cells after 48 hrs by sulforhodamine B assay; details: K562, 48 h; how it was run: as §3
MDA-MB-231 = experiment: Growth inhibition of human MDA-MB-231 cells after 48 hrs by sulforhodamine B assay; details: MDA-MB-231, 48 h; how it was run: as §1
DU-145 = experiment: Growth inhibition of human DU145 cells after 48 hrs by sulforhodamine B assay; details: DU-145, 48 h; how it was run: as §3
786-0 = experiment: Growth inhibition of human 786-0 cells after 48 hrs by sulforhodamine B assay; details: 786-0, 48 h; how it was run: as §3
BT-549 = experiment: Growth inhibition of human BT549 cells after 48 hrs by sulforhodamine B assay; details: BT-549, 48 h; how it was run: as §3
[7] = read-out: LC50 (the source's name)

COc1ccc(-c2nnc(SCC(=O)Nc3ccc(/C(C)=N/O)cc3)n2-c2ccccc2)cc1OC
GI50 [1]: 4.77 µM | TGI [1]: 38.8 µM | CC50 [1, 7]: > 100 µM | GI50 (SK-OV-3): 2.73 µM | TGI (SK-OV-3): 13.7 µM | CC50 (SK-OV-3; [7]): > 100 µM | GI50 (M14): 97.4 µM | TGI (M14): > 100 µM | CC50 (M14; [7]): > 100 µM | GI50 (CCRF-CEM): > 100 µM | TGI (CCRF-CEM): > 100 µM | CC50 (CCRF-CEM; [7]): > 100 µM | GI50 (A498): 2.72 µM | TGI (A498): 46.1 µM | CC50 (A498; [7]): > 100 µM | GI50 (MCF7): > 100 µM | TGI (MCF7): > 100 µM | CC50 (MCF7; [7]): > 100 µM | GI50 [2]: > 100 µM | TGI [2]: > 100 µM | CC50 [2, 7]: > 100 µM | GI50 (ACHN): 8.08 µM | TGI (ACHN): > 100 µM | CC50 (ACHN; [7]): > 100 µM | GI50 (HT-29): > 100 µM | TGI (HT-29): > 100 µM | CC50 (HT-29; [7]): > 100 µM | GI50 (SN12C): 26.2 µM | TGI (SN12C): > 100 µM | CC50 (SN12C; [7]): > 100 µM | GI50 (HL-60(TB)): > 100 µM | TGI (HL-60(TB)): > 100 µM | CC50 (HL-60(TB); [7]): > 100 µM | GI50 (NCI-H226): 7.28 µM | TGI (NCI-H226): > 100 µM | CC50 (NCI-H226; [7]): > 100 µM | GI50 (MDA-MB-435): > 100 µM | TGI (MDA-MB-435): > 100 µM | CC50 (MDA-MB-435; [7]): > 100 µM | GI50 (U-251): 3.62 µM | TGI (U-251): 19.6 µM | CC50 (U-251; [7]): > 100 µM | GI50 [3]: > 100 µM | TGI [3]: > 100 µM | CC50 [3, 7]: > 100 µM | GI50 (SK-MEL-2): 5.04 µM | TGI (SK-MEL-2): 28.8 µM | CC50 (SK-MEL-2; [7]): > 100 µM | GI50 (HCT-116): 11.3 µM | TGI (HCT-116): > 100 µM | CC50 (HCT-116; [7]): > 100 µM | GI50 [4]: 3.75 µM | TGI [4]: > 100 µM | CC50 [4, 7]: > 100 µM | GI50 [5]: > 100 µM | TGI [5]: > 100 µM | CC50 [5, 7]: > 100 µM | GI50 (MOLT-4): > 100 µM | TGI (MOLT-4): > 100 µM | CC50 (MOLT-4; [7]): > 100 µM | GI50 (UACC-62): > 100 µM | TGI (UACC-62): > 100 µM | CC50 (UACC-62; [7]): > 100 µM | GI50 [6]: > 100 µM | TGI [6]: > 100 µM | CC50 [6, 7]: > 100 µM | GI50 (K562): > 100 µM | TGI (K562): > 100 µM | CC50 (K562; [7]): > 100 µM | GI50 (MDA-MB-231): 4.26 µM | TGI (MDA-MB-231): 23.8 µM | CC50 (MDA-MB-231; [7]): > 100 µM | GI50 (DU-145): 24.9 µM | TGI (DU-145): > 100 µM | CC50 (DU-145; [7]): > 100 µM | GI50 (786-0): 14.9 µM | TGI (786-0): > 100 µM | CC50 (786-0; [7]): > 100 µM | GI50 (BT-549): 13.7 µM | TGI (BT-549): > 100 µM | CC50 (BT-549; [7]): > 100 µM
